Assays:
[1] = species: Homo sapiens; test: Inhibition of acid-induced fibrillogenesis of human Transthyretin Y78F mutant expressed in Escherichia coli BL21 (DE3) cells assessed as reduction in fibril formation at 40 uM incubated for 30 mins by kinetic turbidimetric assay relative to control
Method in brief: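 TTR-Y78F (final 0.4 mg/mL) preincubated 30 min at 37 °C with ligand up to 40 μM in 5% DMSO at pH 7.6. Aggregation triggered by pH 4.2 acetate buffer, then A340 followed for 1.5 h at 37 °C. From the exponential fit of initial rate versus concentration, RA% is the reduction in initial rate at high inhibitor concentration relative to no inhibitor.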

[2] = Inhibition of acid-induced fibrillogenesis of human Transthyretin Y78F mutant expressed in Escherichia coli BL21 (DE3) cells assessed as inhibition of fibril formation incubated for 30 mins by kinetic turbidimetric assay
Method in brief: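 TTR-Y78F in 20 mM K phosphate, 100 mM KCl, 1 mM EDTA, pH 7.6, preincubated with inhibitor 0–40 μM (final 5% DMSO) 30 min at 37 °C with shaking. Acidified with 400 mM KAcO/100 mM KCl/1 mM EDTA pH 4.2 to final 0.4 mg/mL TTR. A340 read at 1-min intervals for 1.5 h at 37 °C. Initial rates fitted to v0 = A + B·e^(−C[I]) to give IC50.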

Structure (SMILES)	IC50 [2] [µM]	inhibition [1] [%]
O=C(O)c1cc(-c2ccc(F)cc2C(F)(F)F)ccc1O	23.1	60.4
COC(=O)[C@@H](C)NC(=O)c1cc(-c2c(F)cc(F)cc2Cl)cc(I)c1O	6	89
O=C(O)c1cc(-c2c(F)cc(F)cc2Cl)cc(I)c1O	4.6	91
CCOc1cc(F)ccc1-c1cc(I)c(O)c(C(=O)O)c1	5.1	91.1
COc1cc(F)ccc1-c1ccc(O)c(C(=O)O)c1	6	87.8
O=C(O)c1cc(-c2ccc(F)cc2C(F)(F)F)cc(I)c1O	7.2	87
COc1cc(F)ccc1-c1cc(Br)c(O)c(C(=O)O)c1	5.2	95.5
CCOc1cc(F)ccc1-c1ccc(O)c(C(=O)O)c1	6.1	88.8
O=C(O)c1cc(-c2ccc(Cl)cc2F)ccc1O	21.7	77.3
COc1cc(F)ccc1-c1cc(I)c(O)c(C(=O)O)c1	5.3	90.3
O=C(O)c1cc(-c2c(F)cc(F)cc2Cl)ccc1O	7.2	89.1

Compounds with a lower IC50 [2], results first:

IC50 [2] [µM]	Structure (SMILES)	inhibition [1] [%]
3.7	COC(=O)CCNC(=O)c1cc(-c2c(F)cc(F)cc2Cl)cc(I)c1O	90
3.6	O=C(O)c1cc(-c2c(F)cc(F)cc2Cl)cc(Br)c1O	89
4.3	CCOc1cc(F)ccc1-c1cc(Br)c(O)c(C(=O)O)c1	89.9
3.9	O=C(O)c1cc(-c2ccc(Cl)cc2F)cc(I)c1O	88.5
4.2	O=C(O)c1cc(-c2ccc(F)cc2F)cc(I)c1O	94
